Assay results of several laboratories.
Compare with care: the assays were run in different laboratories.
Target: Ephrin type-A receptor 5 (EPHA5, Homo sapiens, UniProt P54756)

For `CC(C)c1ccc(NC(=O)c2cccs2)c(-c2nc3ccccc3[nH]c2=O)c1`, the activity vs control was 112% (enzyme activity; inhibitor; 1 µM).
With `CCc1ccccc1C(=O)Nc1n[nH]c2c(C)c(F)c(C3C(C#N)=C(C)N(C)C(C)=C3C#N)cc12` the remaining binding was 87% (cell-free assay; competition with immobilised ligand; 1 µM).
`COc1cc(-c2cc(-c3ccc(N4CCNCC4)cc3)cnc2C)cc(OC)c1OC` gave an inhibition of 5% (enzyme activity; inhibitor; 0.1 µM).
The inhibition of `COc1cc2ncnc(Nc3ccc(Oc4ccccc4)c(C)c3C)c2cc1OC` is reported as 1% (enzyme activity; inhibitor; 1 µM).
`CCCS(=O)(=O)Nc1ccc(F)c(C(=O)c2c[nH]c3ncc(-c4ccc(Cl)cc4)cc23)c1F` has an inhibition of < 20% (enzyme activity; inhibitor; 1 µM).
For `Oc1ccc(-c2nc(-c3ccncc3)c(-c3ccc(F)cc3)[nH]2)cc1`, the remaining signal was 90.7% (cell-free assay; 0.5 µM).
`Cc1noc([C@H]2C[C@@H](c3ccc(C(F)(F)F)cc3)CN(C(=O)N3CCS(=O)(=O)C3)C2)n1` has a remaining binding of 100% (cell-free assay; competition with immobilised ligand; 1 µM).
For `CC(C)(C)c1nc(-c2cccc(NS(=O)(=O)c3c(F)cccc3F)c2F)c(-c2ccnc(N)n2)s1`, the remaining activity was 116% (enzyme activity; inhibitor; radiometric; 1 µM).
`CC(=O)N1CCC(c2ccc(C(=O)NC3=NCCN3)cc2C(F)(F)F)CC1` has a remaining binding of 100% (cell-free assay; competition with immobilised ligand; 1 µM).
With `O=C1NC(=O)c2cc(Nc3ccc(F)cc3)c(Nc3ccc(F)cc3)cc21` the remaining signal was 95.4% (cell-free assay; 0.5 µM).
`CN1CC(Oc2cnc(C#N)cc2-c2ccn3nc(NC(=O)C4CC4)cc3c2)C1` gave an inhibition of 10% (enzyme activity; inhibitor; 1 µM).
`COc1cc(-c2cn(C3CCc4c(F)cccc4N(CC(F)(F)F)C3=O)nn2)ccc1-n1cnc(C)c1` (stereo not shown) gave a remaining binding of 100% (cell-free assay; competition with immobilised ligand; 1 µM).
With `C#Cc1cccc(Nc2ncnc3cc(OCCOC)c(OCCOC)cc23)c1` the remaining signal was 99.1% (cell-free assay; 0.5 µM).
With `Cc1sc(C(=O)NC2COC2)cc1-n1cc(NC(=O)Nc2c(F)cccc2Cl)cn1` the remaining activity was 106% (enzyme activity; inhibitor; 10 µM).
With `CNC(=O)c1cc(Oc2ccc(NC(=O)Nc3ccc(Cl)c(C(F)(F)F)c3)cc2)ccn1` the inhibition was 92% (enzyme activity; inhibitor; 10 µM).
`C[C@H](NC(=O)c1cnc2n1[C@](C)(Cc1ccc(C#N)cc1)C(=O)N2c1cc(Cl)c(F)c(Cl)c1)C(=O)NC1(c2ccccn2)CC1` gave a remaining binding of 100% (cell-free assay; competition with immobilised ligand; 1 µM).
`C=CC(=O)Nc1cc(Nc2nccc(Nc3cc(Cl)c(F)cc3C(C)(C)O)n2)c(OC)cc1N1CC[C@@H](N(C)C)C1` has an inhibition of 17% (enzyme activity; inhibitor; 1 µM).
`CCOCCn1cc(C(=O)Nc2ccc(-n3nc(-c4cccnc4)cc3C(F)(F)F)cn2)ccc1=O` has a remaining binding of 100% (cell-free assay; competition with immobilised ligand; 1 µM).
The remaining signal of `Cc1ccc(C(=O)Nc2ccc(CN3CCN(C)CC3)c(C(F)(F)F)c2)cc1C#Cc1cnc2cccnn12` is reported as 31% (cell-free assay; 23.5 nM).
The remaining binding of `N#CC1(c2ccccn2)CCN(Cc2cc(C(=O)N3CCCC3)c(=O)n3ccccc23)CC1` is reported as 100% (cell-free assay; competition with immobilised ligand; 1 µM).
For `Cc1ccc(Nc2nccc(N(C)c3ccc4c(C)n(C)nc4c3)n2)cc1S(N)(=O)=O`, the inhibition was 6% (enzyme activity; inhibitor; 0.3 µM).
For `CC/C(=N\NC(=O)NCc1cccc(O)c1)c1ccc(O)c(C)c1O`, the inhibition was -3.3% (enzyme activity; inhibitor; 0.1 µM).
With `Cc1ccc(C(=O)NCc2ccsc2)cc1C#Cc1cn(C(C)C)c2ncnc(N)c12` the activity vs control was 1% (enzyme activity; inhibitor; 1 µM).
`CCN(CC)CCNC(=O)c1c(C)[nH]c(/C=C2\C(=O)Nc3ccc(F)cc32)c1C` has an inhibition of 7% (enzyme activity; inhibitor; 0.3 µM).
`Cc1cnc(NC2CCOCC2)nc1-n1cnc(C(=O)NC(CN)c2cc(F)cc(Cl)c2)c1` (stereo not shown) gave a remaining activity of 92% (enzyme activity; inhibitor; radiometric; 1 µM).
